We go through 20 compounds from ChEMBL document CHEMBL1148831, “1,3-disubstituted ureas functionalized with ether groups are potent inhibitors of the soluble epoxide hydrolase with improved pharmacokinetic properties” (J Med Chem, 2007).

Data set [1] can be described thus: Elimination half life in rat at 5 mg/kg, po. The data set is classed as ADME, organism-based. More on the design: dose 5 mg/kg, route oral. The settings on record: in vivo. Put shortly:
(§1)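 Rodents dosed by oral gavage at 5 mg/kg in oleic oil solution (0.1 mL mice, 1 mL rats). Whole blood (10 μL) sampled at 0, 0.5, 1, 2, 4, 6, 8 and 24 h and analysed by LC/MS/MS. Elimination t1/2 (min) from noncompartmental fit of concentration-time data, averaged over at least three animals.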

Data set [2] is described as follows: Partition coefficient, log P of the compound. To be noted: octanol/water. The class given is physicochemical.
A short description of data set [3]: Elimination half life in dog at 0.3 mg/kg, po. The data set is classed as ADME, organism-based, Canis lupus familiaris. More on the design: dose 0.3 mg/kg, route oral. To be noted: in vivo. An outline of the steps: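 Oral gavage at 0.3 mg/kg in 3 ml tristerate at body temperature. Plasma assayed by LC/MS/MS. t1/2 from noncompartmental fit, minutes, at least three animals.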

Data set [4] can be described thus: Stability in human liver S9 fraction at 100 uM after 1 hr. The data set is classed as ADME, subcellular. The settings on record: read-out: Stability. An outline of the steps:
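Human liver microsomes (0.125 mg protein) or S9 (0.056 mg) in 0.1 M sodium phosphate pH 7.4, preincubated 5 min at 37°C. Compound added from 100 μM stock (final 1.0 μM). Started with NADPH-generating system (NADP, glucose 6-phosphate, G6PDH, MgCl₂), shaken 60 min at 37°C, stopped with cold ethanol with internal standard. Percent remaining vs 0-min ethanol-quenched control.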

Data set [5] can be described thus: Stability in human liver microsomes at 100 uM after 1 hr. The class given is ADME, Microsome. To be noted: read-out: Stability.
Data set [6] in a line: Elimination half life in mouse at 5 mg/kg, po. Also on record: dose 5 mg/kg, route oral. The class given is ADME, organism-based. The settings on record: in vivo. An outline of the steps:
as §1

The half-life is how long it takes for the measured level to halve. A low value points to rapid decline. A word on the logP: it is a log measure of how a compound divides between an organic and an aqueous phase. Read a high logP as higher lipophilicity. Regarding `CCOCCOCCOCCCCCNC(=O)NC12CC3CC(CC(C3)C1)C2`, the half-life in data set [1] amounted to 0.65 h; in data set [3], 3 h. Further, the logP in data set [2] was 3.6. For the same compound, the remaining at 1 h, 100 µM is 11% in data set [4] and 30% in data set [5].

For the compound `CCOCCOCCOCCCCCCC(=O)NC12CC3CC(CC(C3)C1)C2`, the remaining at 1 h, 100 µM came to 5% in data set [4] and 32% in data set [5].

As to `CCOCCOCCOCCCCCNC(=O)CC12CC3CC(CC(C3)C1)C2`, the remaining at 1 h, 100 µM in data set [5] was found to be 5%.

Turning to `CCOCCOCCOC1CCC(NC(=O)NC23CC4CC(CC(C4)C2)C3)CC1` (stereo unspecified), the half-life in data set [1] was found to be 2.5 h; in data set [3], 1.5 h; in data set [6] it was 2.67 h. In data set [2], this compound displayed a logP of 2.9. Further, the remaining at 1 h, 100 µM came to 79% in data set [4] and 91% in data set [5].

`CCCCOCCCCCNC(=O)NC12CC3CC(CC(C3)C1)C2` yielded a logP in data set [2] of 5. In addition, the half-life in data set [3] stood at 2.17 h. Also, the remaining at 1 h, 100 µM in data set [5] was determined as 25%.

Consider `CCCC(C)COCCCCCNC(=O)NC12CC3CC(CC(C3)C1)C2` (stereo unspecified), for which the remaining at 1 h, 100 µM in data set [5] stood at 12%.

On to `CCCOCCCOCCCCCNC(=O)NC12CC3CC(CC(C3)C1)C2`, for which the remaining at 1 h, 100 µM in data set [5] worked out at 6.8%.

Take `CCCOCCCCOCCCCCNC(=O)NC12CC3CC(CC(C3)C1)C2`: in data set [5], the remaining at 1 h, 100 µM came out at 7.5%.

For the compound `CCc1ccc(OCCOCCOCCCCCNC(=O)NC23CC4CC(CC(C4)C2)C3)cc1`, in data set [5], the remaining at 1 h, 100 µM was determined as 21%.

As for `COCCOCCOCCOCCCCCNC(=O)NC12CC3CC(CC(C3)C1)C2`, the remaining at 1 h, 100 µM was 14% in data set [4] and 54% in data set [5].

With `O=C(NCCCCCOCCCN1CCOCC1)NC12CC3CC(CC(C3)C1)C2`, the half-life in data set [1] was 3.33 h; in data set [3] it was 1.5 h; in data set [6] it was 0.25 h. This compound also came in with a logP in data set [2] of 2.4. The remaining at 1 h, 100 µM in data set [4] was 34%; in data set [5], 89%.

Take `CS(=O)(=O)NCCOCCOCCCCCNC(=O)NC12CC3CC(CC(C3)C1)C2`: the remaining at 1 h, 100 µM in data set [4] turned out to be 12%; in data set [5] it was 42%.

`O=C(NC1CCC(OCCCN2CCOCC2)CC1)NC12CC3CC(CC(C3)C1)C2` (stereo unspecified): the half-life in data set [1] turned out to be 1.83 h; in data set [3] it was 2.17 h; in data set [6] it was 1.33 h. This compound showed a lipophilicity (logP) in data set [2] of 2.2. Moreover, the values for the remaining at 1 h, 100 µM in data set [4] and in data set [5] were 81% and 92%, respectively.

`O=C(Nc1ccc(OCCCN2CCOCC2)cc1)NC12CC3CC(CC(C3)C1)C2` came in with a logP in data set [2] of 2.9. The half-life in data set [3] came to 2.17 h. The remaining at 1 h, 100 µM in data set [4] was determined as 97%; in data set [5] it was 93%.

As to `CCCCC(C)OCCCCCNC(=O)NC12CC3CC(CC(C3)C1)C2` (stereo unspecified), the remaining at 1 h, 100 µM in data set [5] is 12%.

For the compound `CS(=O)(=O)NCCCCCOCCCCCNC(=O)NC12CC3CC(CC(C3)C1)C2`, the remaining at 1 h, 100 µM in data set [5] turned out to be 59%.

In the case of `CCOCCOCCOc1cccc(NC(=O)NC23CC4CC(CC(C4)C2)C3)c1`, the figures for the remaining at 1 h, 100 µM in data set [4] and in data set [5] were 9% and 56%, respectively.

In the case of `O=C(NCCCCCOCCOCCOCC(F)(F)F)NC12CC3CC(CC(C3)C1)C2`, the figures for the remaining at 1 h, 100 µM in data set [4] and in data set [5] were 1.1% and 39%, respectively.

Consider `CCOCCOCCOc1ccc(NC(=O)NC23CC4CC(CC(C4)C2)C3)cc1`, for which the results for the half-life in data set [1] and in data set [3] were 9.67 h and 5.33 h, respectively. The lipophilicity (logP) in data set [2] was 3.9. Further, the remaining at 1 h, 100 µM in data set [4] came out at 70%.

Regarding `CCCCCOC1CCC(NC(=O)NC23CC4CC(CC(C4)C2)C3)CC1` (stereo unspecified), the values for the half-life in data set [1], in data set [3] and in data set [6] were 2 h, 2 h and 2.83 h, respectively. In data set [2], this compound showed a log partition coefficient (logP) above 5. The remaining at 1 h, 100 µM in data set [5] turned out to be 22%.
